# Assay results published in ChEMBL document CHEMBL5365541, “Designing peptide amphiphiles as novel antibacterials and antibiotic adjuvants against gram-negative bacteria” (Bioorg Med Chem, 2023).
# Activity calls are given as the source filed them. No cut-off for these calls is given here.
# Tests used:
# [1] = system: Staphylococcus aureus; experiment: Antibacterial activity against methicillin resistant Staphylococcus aureus JE2 measured over 21 days by broth microdilution method; assay type: functional, organism-based; settings: time 21.0 day
# [2] = system: Escherichia coli; experiment: Antibacterial activity against Escherichia coli K12 incubated for 20 to 24 hrs by broth microdilution method; assay type: functional; settings: time 20-24 hrs
# Summary of the method: (§1)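 Broth microdilution: colonies suspended directly to 1.5×10^8 CFU/mL (0.5 McFarland), then diluted in Mueller–Hinton broth to ~10^5 CFU/mL final. PA stock 1 mg/mL in water, pH 7, serially diluted in MHB. Plates incubated 20–24 h at 37 °C. MIC = lowest concentration inhibiting growth, read as OD600 with optional 1% TTC staining. Triplicate.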
# [3] = system: Acinetobacter baumannii; experiment: Antibacterial activity against Acinetobacter baumannii incubated for 20 to 24 hrs by broth microdilution method; assay type: functional; settings: time 20-24 hrs; summary of the method: as §1
# [4] = system: Staphylococcus aureus; experiment: Ratio of MIC for methicillin-resistant Staphylococcus aureus JE2 at pH 5.5 to MIC for methicillin-resistant Staphylococcus aureus JE2 at pH 7.0
# [5] = system: Escherichia coli; experiment: Ratio of MIC for Escherichia coli K12 at pH 5.5 to MIC for Escherichia coli K12 at pH 7.0
# [6] = Self assembly property of the compound assessed as zeta potential at 250 ug/mL at pH 7 measured after 2 hrs; assay type: physicochemical; settings: pH 7, 2 h, dose 250 µg/ml
# Summary of the method: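 Peptide self-assembled at 1 mg/mL, pH 7, annealed 2 h at 80 °C, and aged overnight. Diluted to 250 µg/mL in water; zeta potential measured at 25 °C.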
# [7] = system: HT-29; experiment: Cytotoxicity against human HT-29 cells assessed as inhibition of cell growth incubated for 24 hrs at pH 6.5 by MTT assay; assay type: toxicity, cell-based; settings: ht-29, pH 6.5, 24 h, time 24 hrs
# Summary of the method: (§2)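 HT-29 cells in McCoy's 5a with 10% FBS were seeded at 15,000 cells/well and grown 24 h at 37 °C, 10% CO2. Medium then changed to pH 7.4 or pH 6.5 (20 mM MOPS, acidified with HCl). Peptide added in 2-fold dilutions, 7.8–500 µg/mL, for 24 h. Wells washed and given fresh pH 7.4 medium. MTT (12 mM, 10 µL) added for 4 h, then SDS-HCl for 4 h; A570 read.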
# [8] = Self assembly property of the compound assessed as formation of micelles at 1 mg/ml incubated overnight by transmission electron microscopy; assay type: physicochemical
# Summary of the method: (§3)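 Samples were dissolved at 2 mM in water, pH 7, and left at room temperature overnight. Applied to copper grids for 5 min, blotted, and negatively stained with NanoVan for 30 s. Imaged by TEM at 120 kV.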
# [9] = system: Staphylococcus aureus; experiment: Antibacterial activity against methicillin-resistant Staphylococcus aureus JE2 incubated for 20 to 24 hrs by broth microdilution method; assay type: functional; settings: time 20-24 hrs
# Summary of the method: (§4)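 Broth microdilution in MHB: direct colony suspension at 0.5 McFarland diluted to ~10^5 CFU/mL final; peptide stock 1 mg/mL in water at pH 7, serially diluted. Incubated 20-24 h at 37 °C; MIC taken as the lowest concentration inhibiting growth (OD 600 nm, 1% TTC stain); triplicate; vancomycin and gentamicin as positive controls.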
# [10] = system: HT-29; experiment: Cytotoxicity against human HT-29 cells assessed as inhibition of cell growth incubated for 24 hrs at pH 7.4 by MTT assay; assay type: toxicity, cell-based; settings: ht-29, pH 7.4, 24 h, time 24 hrs; summary of the method: as §2
# [11] = system: Staphylococcus aureus; experiment: Antibacterial activity against methicillin-resistant Staphylococcus aureus 13C incubated for 20 to 24 hrs by broth microdilution method; assay type: functional; settings: time 20-24 hrs; summary of the method: as §4
# [12] = Retention time of the compound by RP-HPLC analysis; assay type: physicochemical
# Summary of the method: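 Reverse-phase HPLC, linear gradient 0–100% acetonitrile in water with 0.1% TFA over 20 min; retention time recorded.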
# [13] = system: Escherichia coli; experiment: Induction of morphological changes in Escherichia coli K12 assessed as membrane deformations with protruding holes at 8 ug/ml incubated for 2 hrs by scanning electron microscopy; assay type: functional, organism-based; settings: dose 8.0 µg/ml
# [14] = system: Staphylococcus aureus; experiment: Induction of morphological changes in Methicillin-resistant Staphylococcus aureus JE2 assessed as cytoplasmic leakage at 8 ug/ml incubated for 2 hrs by scanning electron microscopy; assay type: functional, organism-based; settings: dose 8.0 µg/ml
# [15] = system: Escherichia coli; experiment: Synergistic antibacterial activity against Escherichia coli K12 assessed as fractional inhibitory concentration index incubated for 20 to 24 hrs in presence of rifampicin by checkerboard broth microdilution assay; assay type: functional; settings: time 20-24 hrs
# Summary of the method: (§5)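 Checkerboard broth microdilution. E. coli K12 or A. baumannii clinical isolate grown to mid-log (OD ~0.8) and diluted to ~10^5 CFU/mL in MHB. Two-fold dilutions of rifampicin or vancomycin run across the plate against two-fold PA dilutions down it. Incubated 20–24 h at 37 °C, OD read at 470 nm. FICi calculated from the combination MICs.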
# [16] = system: Staphylococcus aureus; experiment: Induction of morphological changes in methicillin-resistant Staphylococcus aureus JE2 assessed as membrane deformations with protruding holes at 8 ug/ml incubated for 2 hrs by scanning electron microscopy; assay type: functional, organism-based; settings: dose 8.0 µg/ml
# [17] = Cytotoxicity against HEK293 cells assessed as cell viability up to 64 ug/ml incubated for 24 hrs by XTT assay relative to control; assay type: toxicity, cell-based; settings: human, up to 64 µg/mL, read-out: Activity
# Summary of the method: (§6)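 HEK-293 cells, passages 3–8, seeded at 5×10^4 per well and preincubated 24 h at 37 °C, 5% CO2. Medium replaced with serially diluted PA, final 8–256 µg/mL, for 24 h, in triplicate. XTT reagent (0.5 mg/mL) added for 4 h at 37 °C, then absorbance read at 600 nm.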
# [18] = system: Cell membrane; experiment: Induction of inner membrane permeability in Escherichia coli K12 at 4 ug/mL by propidium iodide staining based spectrofluorometry; assay type: subcellular; settings: dose 4.0 µg/ml
# Summary of the method: (§7)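 E. coli K12 grown in MHB to mid-log, washed twice in PBS, and diluted to 10^6 CFU/mL in 5 mM HEPES + glucose. Cells preincubated with […] at least 15 min at 37 °C. Then treated with agent at 1/8, 1× or 2× MIC, or with PA–vancomycin 1:1. Fluorescence read at ex 535 / em 615 nm. Polymyxin B as positive control; untreated cells as negative control.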
# [19] = system: Staphylococcus aureus; experiment: Antibacterial activity against Methicillin-resistant Staphylococcus aureus JE2 infected in Galleria mellonella assessed as survival at 75 mg/kg measured after 4 days relative to control; assay type: functional; settings: JE2, 96 h, time 4 day
# Summary of the method: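 G. mellonella larvae injected with 10 µL MRSA JE2 at a pre-set infective dose (60-80% lethality within 48 h, not 100% within 24 h) into last left proleg; after 2 h, 10 µL peptide or antibiotic injected into last right proleg; larvae held at 37 °C, mortality recorded daily for 4 days; untreated infected and PBS-only larvae as controls.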
# [20] = system: Staphylococcus aureus; experiment: Inhibition of biofilm formation in methicillin-resistant Staphylococcus aureus JE2 at MIC; assay type: functional, organism-based
# [21] = Self assembly property of the compound assessed as width of micelles at 1 mg/ml incubated overnight by transmission electron microscopy; assay type: physicochemical; summary of the method: as §3
# [22] = system: Staphylococcus aureus; experiment: Antibacterial activity against methicillin-resistant Staphylococcus aureus LAC incubated for 20 to 24 hrs by broth microdilution method; assay type: functional; settings: time 20-24 hrs; summary of the method: as §4
# [23] = system: Cell membrane; experiment: Induction of inner membrane permeability in methicillin-resistant Staphylococcus aureus JE2 assessed as shift in bacterial zeta potential at 40 ug/ml measured after 1 hr; assay type: subcellular; settings: dose 40.0 µg/ml
# Summary of the method: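 Mid-log MRSA JE2 from MHB (OD ~0.8) washed and resuspended in PBS at 5×10^7 CFU/mL, exposed to peptide at 10 × MIC for 1 h, then zeta potential measured at 25 °C; untreated cells as negative control, daptomycin and polymyxin B as reference drugs.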
# [24] = system: Acinetobacter baumannii; experiment: Synergistic antibacterial activity against Acinetobacter baumannii assessed as fractional inhibitory concentration index incubated for 20 to 24 hrs in presence of rifampicin by checkerboard broth microdilution assay; assay type: functional; settings: time 20-24 hrs; summary of the method: as §5
# [25] = Toxicity in Galleria mellonella assessed as survival at 125 to 150 mg/kg measured after 4 days relative to control; assay type: organism-based; settings: in vivo, dose 125-150 mg/kg, time 4 day
# Summary of the method: (§8)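 Acute toxicity in G. mellonella larvae following OECD guidelines: cohorts of five larvae injected starting at 25 mg/kg, retested […] on new larvae if lethality was under 40%, continuing until a toxic dose was found; incubated at 37 °C with mortality recorded daily over 4 days.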
# [26] = system: Escherichia coli; experiment: Induction of morphological changes in Escherichia coli K12 assessed as membrane deformations with protruding bumps at 8 ug/ml incubated for 2 hrs by scanning electron microscopy; assay type: functional, organism-based; settings: dose 8.0 µg/ml
# [27] = system: Staphylococcus aureus; experiment: Induction of morphological changes in methicillin-resistant Staphylococcus aureus JE2 assessed as membrane deformations with protruding bumps at 8 ug/ml incubated for 2 hrs by scanning electron microscopy; assay type: functional, organism-based; settings: dose 8.0 µg/ml
# [28] = system: Staphylococcus aureus; experiment: Disruption of preformed biofilm in methicillin-resistant Staphylococcus aureus JE2 at MIC to 4 times MIC; assay type: functional, organism-based
# [29] = system: Cell membrane; experiment: Induction of inner membrane permeability in Escherichia coli K12 at 8 to 16 ug/mL by propidium iodide staining based spectrofluorometry; assay type: subcellular; settings: dose 8-16 µg/ml; summary of the method: as §7
# [30] = system: Escherichia coli; experiment: Induction of morphological changes in Escherichia coli K12 assessed as cytoplasmic leakage at 8 ug/ml incubated for 2 hrs by scanning electron microscopy; assay type: functional, organism-based; settings: dose 8.0 µg/ml
# [31] = system: HEK293; experiment: Cytotoxicity against HEK293 cells assessed as reduction in cell viability at 64 to 256 ug/ml incubated for 24 hrs by XTT assay; assay type: toxicity, cell-based; settings: human, hek293, 24 h, dose 64-256 µg/ml; summary of the method: as §6
# [32] = system: Acinetobacter baumannii; experiment: Synergistic antibacterial activity against Acinetobacter baumannii assessed as potentiation of rifampicin-induced antibacterial activity by measuring fold increase in rifampicin MIC incubated for 20 to 24 hrs by checkerboard broth microdilution assay relative to rifampicin alone; assay type: functional; settings: time 20-24 hrs; summary of the method: as §5
# [33] = system: Cell membrane; experiment: Induction of inner membrane permeability in Escherichia coli K12 assessed as shift in bacterial zeta potential at 40 ug/ml measured after 1 hr; assay type: subcellular; settings: dose 40.0 µg/ml
# [34] = Toxicity in Galleria mellonella assessed as survival at 75 mg/kg measured after 4 days relative to control; assay type: organism-based; settings: in vivo, time 4 day; summary of the method: as §8
smiles,measurement,setting,value
CNC(C)[C@@H]1CC[C@@H](N)[C@@H](O[C@H]2[C@H](O)[C@@H](O[C@H]3OC[C@](C)(O)[C@H](NC)[C@H]3O)[C@H](N)C[C@@H]2N)O1 (stereo not given in full),Activity,[1],Active
same,MIC,[2],1 µg/mL
same,MIC,[3],1 µg/mL
CCCCCCCCCCCCCCCCCCN[C@@H](C)C(=O)N[C@@H](C)C(=O)NC(CN)C(=O)NC(CN)C(=O)NC(CN)C(=O)O (stereo not given in full),Ratio,[4],> 1
same,MIC,[2],32 µg/mL
same,Ratio,[5],> 1
same,Activity,[6],10.3 mV
same,MIC,[3],64 µg/mL
same,Activity,[7],Non-Toxic
same,Activity,[8],Active
same,MIC,[9],32 µg/mL
same,Activity,[10],Non-Toxic
same,MIC,[11],64 µg/mL
same,Retention_time,[12],15.9 min
CCCCCCCCCCCCCCCCN[C@@H](CCCCN)C(=O)N[C@@H](CCCNC(=N)N)C(=O)N[C@@H](CCCCN)C(=O)N[C@@H](CCCNC(=N)N)C(=O)O,Ratio,[4],> 1
same,Activity,[13],Active
same,Activity,[1],Active
same,Activity,[14],Active
same,MIC,[2],4 µg/mL
same,fractional inhibitory concentration index (FICI),[15],0.62
same,Activity,[16],Active
same,viability at 24 h,[17],100%
same,Activity,[18],inactive
same,survival at 75 mg/kg,[19],60%
same,inhibition,[20],Active
same,Ratio,[5],> 1
same,Activity,[21],7 nm
same,MIC,[22],8 µg/mL
same,Activity,[6],15 mV
same,MIC,[3],8 µg/mL
same,Activity,[23],Active
same,MIC,[9],4 µg/mL
same,fractional inhibitory concentration index (FICI),[24],0.75
same,survival at 96 h,[25],80%
same,Activity,[26],Active
same,Activity,[27],Active
same,Activity,[28],inactive
same,MIC,[11],8 µg/mL
same,Retention_time,[12],13.8 min
same,Activity,[29],Active
same,Activity,[30],Active
same,Activity,[31],Non-Toxic
same,fold change (FC),[32],2
same,Activity,[33],Active
same,survival at 96 h,[34],100%
